Measurements from different studies.
Each line is one published result; the experiments were not run side by side.

SMILES	test	system	conditions	endpoint	value
Cc1cc(S(=O)(=O)N[C@]2(C)C[C@H](N3CCN(CC4CCN(c5ccc6c(c5F)n(C)c(=O)n6C5CCC(=O)NC5=O)CC4)CC3)C2)ccc1Nc1ncc(C(F)(F)F)c(N2CCC[C@](C)(O)C2)n1 (some centres unmarked)		rat, plasma	intravenous, 2 mg/kg	Vd	42 L/kg
C[C@H]1Oc2cc(cnc2N)-c2c(nn(C)c2C#N)CN(C)C(=O)c2ccc(F)cc21		male Sprague-Dawley rat, plasma	oral, 10 mg/kg, single dose	Vd/F	37 L/kg
CC(C)c1cc(C(=O)NCCN2CCCC2)c2cnn(C(C)C)c2n1	metabolic stability	mouse, liver microsomes		scaled CLint	195 mL/min/kg
Cc1cc(S(=O)(=O)NC2CC(N3CCN(CC4CCN(c5cccc6c5n(C)c(=O)n6C5CCC(=O)NC5=O)CC4)C4(CC4)C3)C2)ccc1Nc1ncc(C(F)(F)F)c(N2CCC[C@](C)(O)C2)n1 (some centres unmarked)		rat, plasma	intravenous, 2 mg/kg	Vd	82 L/kg
CCC(F)(F)c1cc(N2C(=O)NC(C)(C)C2=O)ccc1F	metabolic stability	mouse, liver microsomes		microsomal CLint	7 µL/min/mg
CNCCNC(=O)c1cc(C(C)C)nc2c1cnn2C(C)C	metabolic stability	mouse, liver microsomes		scaled CLint	694 mL/min/kg
O=c1c2c([nH]c3ccc(Oc4ccc(OC(F)(F)F)cc4)cc13)CCCC2	metabolic stability	mouse, liver microsomes	1 µM, pH 7.4	microsomal CLint	39 µL/min/mg
CNS(=O)(=O)c1ccc(Nc2ncc3cc(Cl)c(=O)n(C4CCCC4)c3n2)c(C)c1		rat, plasma	intravenous, 2 mg/kg	Vd	4 L/kg
CN(C)CCOc1ccc2c(=O)c3c([nH]c2c1)CCCC3	metabolic stability	mouse, liver microsomes	1 µM, pH 7.4	microsomal CLint	40.4 µL/min/mg
CC(C)c1cc(C(=O)NCCN)c2cnn(C(C)C)c2n1	metabolic stability	mouse, liver microsomes		scaled CLint	< 38 mL/min/kg
O=c1c2ccc(Oc3cccc(OC(F)(F)F)c3)cc2[nH]c2cc(Cl)cc(F)c12	metabolic stability	mouse, liver microsomes	1 µM, pH 7.4	microsomal CLint	24.3 µL/min/mg
CC1(C)NC(=O)N(c2ccc(F)c(S(C)(=O)=O)c2)C1=O	metabolic stability	mouse, liver microsomes		microsomal CLint	< 7 µL/min/mg
CC(C)n1ncc2c(C(=O)NCC3(C)CNC3)cc(C3CC3)nc21	metabolic stability	mouse, liver microsomes		scaled CLint	< 38 mL/min/kg
CCCCN(CCCC)CCCOc1ccc2c(=O)c3c([nH]c2c1)CCCC3	metabolic stability	mouse, liver microsomes	1 µM, pH 7.4	microsomal CLint	36.2 µL/min/mg
